Laboratory results reported in ChEMBL document CHEMBL1126882, “Orally active central dopamine and serotonin receptor ligands: 5-, 6-, 7-, and 8-[[trifluoromethyl)sulfonyl]oxy]-2-(di-n-propylamino)tetralins and the formation of active metabolites in vivo” (J Med Chem, 1993).
Active and inactive are the calls of the source. No cut-off for these calls is given here.

Columns and labels:
D(2) dopamine receptor [1] = biological target: T1, D(2) dopamine receptor (Rattus norvegicus, UniProt P61169); experiment: Binding affinity against dopamine receptor D2 in rat brain tissue using [3H]spiperone; type: tissue-based
In short: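 Rat striatal membranes were prepared in 50 mM potassium phosphate (pH 7.4). They were incubated with 0.5 nM [3H]spiperone (3 mg original tissue) for 10 min at 37 °C. Specific binding was defined with 10 μM 6,7-ADTN. Six drug concentrations (10⁻⁴-10⁻⁹ M) were tested, in triplicate or in a single experiment.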

[2] = (§1) Effective dose for half-maximal decrease in the accumulation of 5-hydroxytryptophan (5-HTP) in reserpinized rat brain limbic area by po administration; type: functional
In short: (§2)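 Male Sprague-Dawley rats (200-300 g) got reserpine 5 mg/kg sc 18 h before. The test drug (saline) was given sc or po (po rats fasted 18 h), with NSD 1015, 30 min before decapitation. DOPA and 5-HTP in limbic, striatal and hemispheral tissue were measured by HPLC-ED. ED50 (half-maximal decrease) was taken from 4-6-dose curves, with deviation estimated graphically from SEM.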

[3] = biological target: T2, Dopamine receptor (Rattus norvegicus) (UniProt P25115+P19020+P30729+P18901+P61169); experiment: Effective dose for half-maximal decrease in the accumulation of DOPA in reserpinized rat brain striatal area by sc administration; type: functional, organism-based; in short: as §2
[4] = biological target: T2, Dopamine receptor (Rattus norvegicus); experiment: Effective dose for half-maximal decrease in the accumulation of DOPA in reserpinized rat brain hemispheral area by po administration; type: functional, organism-based; in short: as §2
[5] = biological target: T3, 5-hydroxytryptamine receptor 1A (Rattus norvegicus, UniProt P19327); experiment: Binding affinity against 5-hydroxytryptamine 1A receptor in homogenated rat brain tissue, using by [3H]8-OH-DPAT as radioligand; type: tissue-based
T3 sequence (P19327 whole entry): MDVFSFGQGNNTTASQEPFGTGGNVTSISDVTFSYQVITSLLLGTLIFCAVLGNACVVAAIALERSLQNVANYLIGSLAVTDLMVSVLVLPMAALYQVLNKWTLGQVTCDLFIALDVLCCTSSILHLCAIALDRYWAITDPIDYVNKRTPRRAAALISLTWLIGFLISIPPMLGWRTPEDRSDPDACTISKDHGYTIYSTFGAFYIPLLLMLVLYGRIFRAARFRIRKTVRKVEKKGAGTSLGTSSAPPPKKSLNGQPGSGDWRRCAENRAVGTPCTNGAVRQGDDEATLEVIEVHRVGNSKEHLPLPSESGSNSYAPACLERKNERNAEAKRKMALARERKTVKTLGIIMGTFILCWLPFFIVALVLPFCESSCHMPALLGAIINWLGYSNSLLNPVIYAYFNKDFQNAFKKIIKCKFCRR
In short: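 Rat brain homogenate was washed and preincubated in 50 mM Tris (pH 8.0) containing NaCl, CaCl2 and MgCl2, plus 10 μM pargyline. Nonspecific binding was defined with 10 μM 5-HT. Six drug concentrations (10⁻⁴-10⁻⁹ M) were tested, triplicate or single run. IC50 came from a semilog plot with linear regression.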

[6] = biological target: T2, Dopamine receptor (Rattus norvegicus); experiment: (§3) Effective dose for half-maximal decrease in the accumulation of DOPA in reserpinized rat brain hemispheral area by sc administration; Inactive; type: functional, organism-based; in short: as §2
Rattus norvegicus [7] = experiment: Effective dose for half-maximal decrease in the accumulation of 5-hydroxytryptophan (5-HTP) in reserpinized rat brain hemispheral area by sc administration; Inactive; type: functional, organism-based; in short: as §2
[8] = (§4) Effective dose for half-maximal decrease in the accumulation of 5-hydroxytryptophan (5-HTP) in reserpinized rat brain striatal area by po administration; type: functional; in short: as §2
[9] = biological target: T2, Dopamine receptor (Rattus norvegicus); experiment: Effective dose for half-maximal decrease in the accumulation of DOPA in reserpinized rat brain striatal area by po administration; type: functional, organism-based; in short: as §2
Rattus norvegicus [10] = experiment: Effective dose for half-maximal decrease in the accumulation of 5-hydroxytryptophan (5-HTP) in reserpinized rat brain limbic area by sc administration; Inactive; type: functional, organism-based; in short: as §2
[11] = biological target: T2, Dopamine receptor (Rattus norvegicus); experiment: Effective dose for half-maximal decrease in the accumulation of DOPA in reserpinized rat brain limbic area by sc administration; type: functional, organism-based; in short: as §2
[12] = biological target: T2, Dopamine receptor (Rattus norvegicus); experiment: Effective dose for half-maximal decrease in the accumulation of DOPA in reserpinized rat brain limbic area by po administration; type: functional, organism-based; in short: as §2
Rattus norvegicus [13] = experiment: Effective dose for half-maximal decrease in the accumulation of 5-hydroxytryptophan (5-HTP) in reserpinized rat brain striatal area by sc administration; Inactive; type: functional, organism-based; in short: as §2
[14] = (§5) Effective dose for half-maximal decrease in the accumulation of 5-hydroxytryptophan (5-HTP) in reserpinized rat brain hemispheral area by po administration; type: functional; in short: as §2
[15] = (§6) Effective dose for half-maximal decrease in the accumulation of 5-hydroxytryptophan (5-HTP) in reserpinized rat brain striatal area by sc administration; type: functional; in short: as §2
[16] = (§7) Effective dose for half-maximal decrease in the accumulation of 5-hydroxytryptophan (5-HTP) in reserpinized rat brain hemispheral area by sc administration; type: functional; in short: as §2
Rattus norvegicus [17] = experiment: post-synaptic agonistic effects by increase in locomotor activity at the dose of 50 umol/kg, sc in reserpinized rat (p<0.005); type: functional
D(2) dopamine receptor [18] = biological target: T1, D(2) dopamine receptor; experiment: Binding affinity against dopamine receptor D2 in homogenated rat brain tissue, using by ([3H]N00437) as radioligand; type: tissue-based
In short: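 Striata from male Wistar rats were washed in Tris (pH 7.5) containing EDTA, KCl and CaCl2. Tissue (1.25 mg original) was incubated with 0.2 nM [3H]-N-0437 (final) for 90 min at 25 °C, then filtered and counted by scintillation. Nonspecific binding was defined with 1 μM 6,7-ADTN. IC50 was read from a hand-fitted sigmoid curve, in triplicate.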

Rattus norvegicus [19] = experiment: Effective dose for half-maximal decrease in the accumulation of 5-hydroxytryptophan (5-HTP) in reserpinized rat brain limbic area by sc administration; partial response at the highest dose tested; type: functional, organism-based; in short: as §2
[20] = biological target: T2, Dopamine receptor (Rattus norvegicus); experiment: Effective dose for half-maximal decrease in the accumulation of DOPA in reserpinized rat brain hemispheral area by sc administration; partial response at the highest dose tested; type: functional, organism-based; in short: as §2
Rattus norvegicus [21] = experiment: post-synaptic agonistic effects by increase in locomotor activity at the dose of 1.0 umol/kg, sc in reserpinized rat; type: functional
In short: (§8)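 Male Sprague-Dawley rats (200-300 g) given reserpine 5 mg/kg sc in the neck 18 h before testing. The test compound, in 0.9% saline, was given sc in the neck (n = 4-5). Rats were placed singly in photocell motility meters right after dosing. Counts were recorded over 30 min, alongside gross behavioural observation of 5-HT and DA signs. Statistics: ANOVA with Fischer's PLSD versus reserpine controls.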

Rattus norvegicus [22] = organism: Rattus norvegicus; experiment: DA agonist induced behavior was charecterised by increased locomotion, sniffing and licking.+ indicates low intensity of behavioral effect; type: functional, organism-based; in short: as §8
Rattus norvegicus [23] = experiment: post-synaptic agonistic effects by increase in locomotor activity at the dose of 2.2 umol/kg, sc in reserpinized rat; type: functional
Rattus norvegicus [24] = experiment: as §1; type: functional; in short: as §2
Rattus norvegicus [25] = experiment: post-synaptic agonistic effects by increase in locomotor activity at the dose of 0.2 umol/kg, sc in reserpinized rat (p<0.005); type: functional; in short: as §8
Rattus norvegicus [26] = experiment: Effective dose for half-maximal decrease in the accumulation of 5-hydroxytryptophan (5-HTP) in reserpinized rat brain limbic area by sc administration; type: functional; in short: as §2
Rattus norvegicus [27] = experiment: as §6; type: functional; in short: as §2
Rattus norvegicus [28] = experiment: Effective dose for half-maximal decrease in the accumulation of DOPA in reserpinized rat brain limbic area by sc administration; Inactive; type: functional, organism-based; in short: as §2
Rattus norvegicus [29] = experiment: as §7; type: functional; in short: as §2
Rattus norvegicus [30] = experiment: as §3; type: functional, organism-based; in short: as §2
[31] = Half-lives were estimated from the elimination phase of the blood conc-time curve after oral administration; type: ADME, organism-based; conditions: rat, whole blood
In short: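 Male Sprague-Dawley rats (300 g) with arterial catheters were dosed 24 h after surgery. Doses: 40 μmol/kg po by gavage and 5 μmol/kg iv, or 20 po and 1 iv. Po rats were fasted 18 h. Blood was sampled from 5 min to 12 h and measured by GC-MS after extraction at pH 11 against an internal standard, samples in duplicate. AUC po/iv came from n = 4 per route. Half-life was read graphically from the oral elimination phase.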

Rattus norvegicus [32] = experiment: as §4; type: functional; in short: as §2
Rattus norvegicus [33] = experiment: Effective dose for half-maximal decrease in the accumulation of DOPA in reserpinized rat brain striatal area by po administration; Partial response at the highest dose tested; type: functional, organism-based; in short: as §2
Rattus norvegicus [34] = experiment: Effective dose for half-maximal decrease in the accumulation of DOPA in reserpinized rat brain limbic area by po administration; Partial response at the highest dose tested; type: functional, organism-based; in short: as §2
Rattus norvegicus [35] = experiment: Effective dose for half-maximal decrease in the accumulation of DOPA in reserpinized rat brain striatal area by sc administration; Inactive; type: functional, organism-based; in short: as §2
Rattus norvegicus [36] = experiment: as §5; type: functional; in short: as §2

T1 sequence (P61169 whole entry): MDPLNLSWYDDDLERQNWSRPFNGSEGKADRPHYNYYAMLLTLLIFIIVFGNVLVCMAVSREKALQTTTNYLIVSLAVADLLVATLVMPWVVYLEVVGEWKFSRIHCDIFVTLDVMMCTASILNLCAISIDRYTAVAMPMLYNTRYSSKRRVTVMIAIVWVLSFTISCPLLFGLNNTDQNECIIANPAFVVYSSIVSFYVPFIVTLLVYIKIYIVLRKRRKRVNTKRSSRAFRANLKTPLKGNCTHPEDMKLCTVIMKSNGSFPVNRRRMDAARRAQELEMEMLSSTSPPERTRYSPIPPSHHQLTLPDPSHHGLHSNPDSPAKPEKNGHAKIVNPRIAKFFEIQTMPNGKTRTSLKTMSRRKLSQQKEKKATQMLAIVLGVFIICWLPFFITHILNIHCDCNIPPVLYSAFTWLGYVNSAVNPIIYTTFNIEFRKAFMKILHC

## CCCN(CCC)C1CCc2c(cccc2OC)C1 (configuration not stated)
D(2) dopamine receptor [1]
  Ki: 0.1 µM
[2]
  ED50: 0.4 µmol/kg
[3]
  ED50: 0.02 µmol/kg
[4]
  ED50: 0.3 µmol/kg
[5]
  Ki: 0.44 µM
[6]
  ED50: inactive
Rattus norvegicus [7]
  ED50: inactive
[8]
  ED50: 0.5 µmol/kg
[9]
  ED50: 0.2 µmol/kg
Rattus norvegicus [10]
  ED50: inactive
[11]
  ED50: 0.01 µmol/kg
[12]
  ED50: 0.2 µmol/kg
Rattus norvegicus [13]
  ED50: inactive
[14]
  ED50: 0.3 µmol/kg

## CCCN(CCC)C1CCc2ccc(OS(=O)(=O)C(F)(F)F)cc2C1 (configuration not stated)
D(2) dopamine receptor [1]
  Ki: 1.3 µM
[3]
  ED50: 0.4 µmol/kg
[15]
  ED50: 34 µmol/kg
[16]
  ED50: 27 µmol/kg
[5]
  Ki: 0.36 µM
Rattus norvegicus [17]
  Counts/30: 170 min
D(2) dopamine receptor [18]
  Ki: 0.15 µM
[11]
  ED50: 1.6 µmol/kg
Rattus norvegicus [19]
  ED50: Weak activity
[20]
  ED50: Weak activity

## CCCN(CCC)C1CCc2ccc(O)cc2C1 (configuration not stated)
[3]
  ED50: 0.03 µmol/kg
[5]
  Ki: 2.8 µM
[6]
  ED50: inactive
Rattus norvegicus [7]
  ED50: inactive
Rattus norvegicus [21]
  Counts/30: 160 counts/30 min
Rattus norvegicus [22]
  Behavioral observation: Partially active
Rattus norvegicus [10]
  ED50: inactive
[11]
  ED50: 0.03 µmol/kg
Rattus norvegicus [13]
  ED50: inactive

## CCCN(CCC)[C@@H]1CCc2ccc(O)cc2C1
[5]
  Ki: 3.26 µM
Rattus norvegicus [7]
  ED50: inactive
Rattus norvegicus [22]
  Behavioral observation: Partially active
Rattus norvegicus [10]
  ED50: inactive
Rattus norvegicus [23]
  Counts/30: 100 counts/30 min
Rattus norvegicus [13]
  ED50: inactive

## CCCN(CCC)C1CCc2cccc(O)c2C1 (configuration not stated) [8-OH-DPAT]
Rattus norvegicus [24]
  ED50: 3 µmol/kg
Rattus norvegicus [25]
  Counts/30: 66 counts/30 min
Rattus norvegicus [26]
  ED50: 0.05 µmol/kg
Rattus norvegicus [27]
  ED50: 0.04 µmol/kg
Rattus norvegicus [28]
  ED50: inactive
Rattus norvegicus [29]
  ED50: 0.07 µmol/kg
Rattus norvegicus [30]
  ED50: inactive
[31]
  half-life: 1.2 h
Rattus norvegicus [32]
  ED50: 7.9 µmol/kg
Rattus norvegicus [33]
  ED50: Weak activity
Rattus norvegicus [34]
  ED50: Weak activity
Rattus norvegicus [35]
  ED50: inactive
Rattus norvegicus [36]
  ED50: 7.6 µmol/kg
